Experimental data taken from ChEMBL document CHEMBL5724801, “EUbOPEN Chemogenomics Library - Multiplex” (2024).
Where “and” joins values, the source holds several entries; their conditions need not be identical. Identical values can stand only once.

Test system: Fibroblast
Assay: Multiplex assay against human fibroblast
Format: toxicity, cell-based
Summary of the method: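 Tubulin, mitochondrial-mass and membrane-permeability phenotypes are per cents of healthy-nucleus cells. Cells were gated by CellPathfinder machine learning into Hoechst high-intensity objects or normal cells, normal cells into healthy, pyknosed or fragmented nuclei, and pyknosed cells into mitotic or apoptotic. Before that, live cells stained at seeding with Hoechst33342, BioTracker Green Microtubule Cytoskeleton Dye, MitoTracker Red and Annexin V Alexa Fluor 680 were imaged on a CQ1 microscope at 37°C and 5% CO2 after compound addition.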

[1] = 12 h, 1 µM, compound concentration 1 uM
[2] = 12 h, 10 µM, compound concentration 10 uM
[3] = 24 h, 1 µM, compound concentration 1 uM
[4] = 24 h, 10 µM, compound concentration 10 uM
[5] = 48 h, 1 µM, compound concentration 1 uM
[6] = 48 h, 10 µM, compound concentration 10 uM

Q: Which “Population Apoptotic (%)” value [1] does the source give for `CC[C@H]1OC(=O)[C@H](C)[C@@H](O[C@H]2C[C@@](C)(OC)[C@@H](O)[C@H](C)O2)[C@H](C)[C@@H](O[C@@H]2O[C@H](C)C[C@H](N(C)C)[C@H]2O)[C@@]2(C)CC(C)=C(O2)[C@H](C)[C@@H](O)[C@]1(C)O` here?
A: The value was 37% and 46%.

Q: What about the “Population Fragmented Nuclei (%)” value [1] of the same molecule?
A: The value was 13% and 23%.

Q: And the “Population Healthy Nuclei (%)” value [1]?
A: The value was 72% and 57%.

Q: What about the “Population Hoechst High Intensity Objects (%)” value [1] of the same molecule?
A: The value was 2% and 3%.

Q: And the “Population Membrane Permeable-Phenotype (%)” value [1]?
A: Its value is 0% and 9%.

Q: What about the “Population Mitochondria Different-Phenotype (%)” value [1] of the same molecule?
A: Its value is 8% and 6%.

Q: And the “Population Mitotic Cells (%)” value [1]?
A: The value was 62% and 53%.

Q: And the “Population Normal (%)” value [1]?
A: Its value is 97% and 96%.

Q: What about the “Population Pyknosed Nuclei (%)” value [1] of the same molecule?
A: Its value is 13% and 18%.

Q: And the “Population Tubulin-Different-Phenotype (%)” value [1]?
A: The value was 40% and 53%.

Q: What about the “Total Cell Count” value [1] of the same molecule?
A: Its value is 176 and 170.

Q: What about the “Population Apoptotic (%)” value [2] of the same molecule?
A: The value was 48% and 40%.

Q: What about the “Population Fragmented Nuclei (%)” value [2] of the same molecule?
A: Its value is 24% and 41%.

Q: What about the “Population Healthy Nuclei (%)” value [2] of the same molecule?
A: Its value is 63% and 33%.

Q: And the “Population Hoechst High Intensity Objects (%)” value [2]?
A: Its value is 3% and 4%.

Q: And the “Population Membrane Permeable-Phenotype (%)” value [2]?
A: The value was 0% and 14%.

Q: What about the “Population Mitochondria Different-Phenotype (%)” value [2] of the same molecule?
A: The value was 25% and 11%.

Q: What about the “Population Mitotic Cells (%)” value [2] of the same molecule?
A: The value was 52% and 59%.

Q: And the “Population Normal (%)” value [2]?
A: The value was 96% and 95%.

Q: And the “Population Pyknosed Nuclei (%)” value [2]?
A: The value was 12% and 25%.

Q: What about the “Population Tubulin-Different-Phenotype (%)” value [2] of the same molecule?
A: Its value is 86% and 73%.

Q: And the “Total Cell Count” value [2]?
A: Its value is 205 and 133.

Q: And the “Population Apoptotic (%)” value [3]?
A: Its value is 52% and 46%.

Q: And the “Population Fragmented Nuclei (%)” value [3]?
A: The value was 18% and 29%.

Q: What about the “Population Healthy Nuclei (%)” value [3] of the same molecule?
A: The value was 69% and 52%.

Q: And the “Population Hoechst High Intensity Objects (%)” value [3]?
A: The value was 4% and 3%.

Q: What about the “Population Membrane Permeable-Phenotype (%)” value [3] of the same molecule?
A: The value was 0% and 7%.

Q: What about the “Population Mitochondria Different-Phenotype (%)” value [3] of the same molecule?
A: Its value is 7% and 5%.

Q: And the “Population Mitotic Cells (%)” value [3]?
A: The value was 47% and 53%.

Q: And the “Population Normal (%)” value [3]?
A: Its value is 95% and 96%.

Q: What about the “Population Pyknosed Nuclei (%)” value [3] of the same molecule?
A: Its value is 12% and 17%.

Q: What about the “Population Tubulin-Different-Phenotype (%)” value [3] of the same molecule?
A: Its value is 45% and 36%.

Q: What about the “Total Cell Count” value [3] of the same molecule?
A: Its value is 173 and 176.

Q: What about the “Population Apoptotic (%)” value [4] of the same molecule?
A: The value was 52% and 46%.

Q: And the “Population Fragmented Nuclei (%)” value [4]?
A: The value was 22% and 40%.

Q: What about the “Population Healthy Nuclei (%)” value [4] of the same molecule?
A: Its value is 69% and 39%.

Q: What about the “Population Hoechst High Intensity Objects (%)” value [4] of the same molecule?
A: The value was 2% and 1%.

Q: And the “Population Membrane Permeable-Phenotype (%)” value [4]?
A: Its value is 0% and 8%.

Q: And the “Population Mitotic Cells (%)” value [4]?
A: Its value is 47% and 53%.

Q: And the “Population Normal (%)” value [4]?
A: Its value is 97% and 98%.

Q: What about the “Population Pyknosed Nuclei (%)” value [4] of the same molecule?
A: The value was 8% and 20%.

Q: And the “Population Tubulin-Different-Phenotype (%)” value [4]?
A: Its value is 89% and 81%.

Q: And the “Total Cell Count” value [4]?
A: Its value is 199 and 127.

Q: What about the “Population Apoptotic (%)” value [5] of the same molecule?
A: The value was 55% and 56%.

Q: And the “Population Fragmented Nuclei (%)” value [5]?
A: The value was 17% and 32%.

Q: What about the “Population Healthy Nuclei (%)” value [5] of the same molecule?
A: Its value is 71% and 54%.

Q: And the “Population Hoechst High Intensity Objects (%)” value [5]?
A: Its value is 3% and 2%.

Q: What about the “Population Membrane Permeable-Phenotype (%)” value [5] of the same molecule?
A: Its value is 0% and 7%.

Q: What about the “Population Mitochondria Different-Phenotype (%)” value [5] of the same molecule?
A: The value was 9% and 5%.

Q: What about the “Population Mitotic Cells (%)” value [5] of the same molecule?
A: The value was 44% and 43%.

Q: And the “Population Normal (%)” value [5]?
A: Its value is 96% and 97%.

Q: And the “Population Pyknosed Nuclei (%)” value [5]?
A: Its value is 11% and 13%.

Q: What about the “Population Tubulin-Different-Phenotype (%)” value [5] of the same molecule?
A: The value was 57% and 56%.

Q: And the “Total Cell Count” value [5]?
A: The value was 168 and 173.

Q: What about the “Population Apoptotic (%)” value [6] of the same molecule?
A: Its value is 84% and 58%.

Q: What about the “Population Fragmented Nuclei (%)” value [6] of the same molecule?
A: Its value is 24% and 43%.

Q: What about the “Population Healthy Nuclei (%)” value [6] of the same molecule?
A: Its value is 68% and 47%.

Q: And the “Population Hoechst High Intensity Objects (%)” value [6]?
A: The value was 8% and 7%.

Q: What about the “Population Membrane Permeable-Phenotype (%)” value [6] of the same molecule?
A: Its value is 0% and 6%.

Q: What about the “Population Mitotic Cells (%)” value [6] of the same molecule?
A: The value was 15% and 41%.

Q: And the “Population Normal (%)” value [6]?
A: The value was 91% and 92%.

Q: What about the “Population Pyknosed Nuclei (%)” value [6] of the same molecule?
A: The value was 6% and 9%.

Q: And the “Population Tubulin-Different-Phenotype (%)” value [6]?
A: The value was 91% and 78%.

Q: And the “Total Cell Count” value [6]?
A: The value was 216 and 139.
